Experimental data: ChEMBL document CHEMBL5674890, “Selective inhibition of CBP/p300 HAT by A-485 results in suppression of lipogenesis and hepatic gluconeogenesis” (Cell Death Dis, 2020)
The source made the active and inactive calls.

Tests used:
Mus musculus [1] = assay: Anti-obesity activity in C57BL/6 mouse supplemented with normal chow diet assessed effect on total lean mass at 20 mg/kg/day, ip administered for 1 week measured by EchoMRI live analysis; format: functional, organism-based; details: time 1.0 weeks
In short: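 Normal-chow male C57BL/6 mice, 8 weeks old, ip 20 mg·kg−1·day−1 daily for 7 days. Total lean and fat mass measured in live animals by EchoMRI. Mean ± SEM, n = 5–9.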

Mus musculus [2] = assay: Inhibition of lipogenesis in C57BL/6 mouse supplemented with high-fat diet assessed as decrease in adipocyte size of WAT at 20 mg/kg/day, ip administered for 1 week; format: functional, organism-based; details: time 1.0 weeks
In short: (§1)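 Male C57BL/6 mice were fed high-fat diet for 14 weeks from 5 weeks of age, then injected ip with 20 mg·kg−1·day−1 for 7 days or given vehicle. Epididymal and inguinal WAT were weighed, examined by H&E, and analysed. Transcripts were measured by Trizol/SYBR Green RT-qPCR; proteins by western blot. n = 5–9; mean ± SEM.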

Mus musculus [3] = assay: Inhibition of lipogenesis in C57BL/6 mouse supplemented with high-fat diet assessed as decrease in SCD1 mRNA expression at 20 mg/kg/day, ip administered for 1 week measured by RT-qPCR assay; format: functional, organism-based; details: time 1.0 weeks; in short: as §1
Mus musculus [4] = assay: Inhibition of lipogenesis in C57BL/6 mouse supplemented with high-fat diet assessed as decrease in DGAT2 mRNA expression at 20 mg/kg/day, ip administered for 1 week measured by RT-qPCR assay; format: functional, organism-based; details: time 1.0 weeks; in short: as §1
Mus musculus [5] = assay: Inhibition of lipogenesis in C57BL/6 mouse supplemented with high-fat diet assessed as decrease in SREBP-1c mRNA expression at 20 mg/kg/day, ip administered for 1 week measured by RT-qPCR assay; format: functional, organism-based; details: time 1.0 weeks; in short: as §1
Mus musculus [6] = assay: Inhibition of lipogenesis in C57BL/6 mouse supplemented with normal chow diet assessed as decrease in FABP4 mRNA expression at 20 mg/kg/day, ip administered for 1 week measured measured by RT-qPCR assay; format: functional, organism-based; details: time 1.0 weeks
In short: (§2)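 Eight-week-old male C57BL/6 mice on normal chow were given 20 mg·kg−1·day−1 ip daily for 7 days or vehicle. Epididymal WAT was collected. Lipogenic, adipogenic and fatty-acid-oxidation transcripts were quantified by Trizol extraction and SYBR Green RT-qPCR. FAS, ACC, PPARγ and C/EBPα protein were assessed by western blot. n = 5–9; mean ± SEM.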

Mus musculus [7] = assay: Inhibition of lipogenesis in C57BL/6 mouse supplemented with normal chow diet assessed as decrease in LPL mRNA expression at 20 mg/kg/day, ip administered for 1 week measured measured by RT-qPCR assay; format: functional, organism-based; details: time 1.0 weeks; in short: as §2
Adipocyte [8] = assay: Inhibition of lipogenesis in mouse adipocytes isolated stromal vascular cells assessed as decrease in DGAT2 mRNA expression measured after 24 hrs by RT-qPCR assay; format: functional, cell-based
In short: (§3)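 Stromal vascular cells from inguinal WAT of C57BL/6 mice, grown in DMEM/F12 + 10% FBS at 37 °C, 10% CO2. At confluence, induced 48 h with 5 μg/ml insulin, 1 μM dexamethasone, 0.5 mM isobutylmethylxanthine, then 6 days in 5 μg/ml insulin; fully differentiated day 8. Mature adipocytes exposed to inhibitor 24 h. Total RNA by Trizol, SYBR Green RT-qPCR; protein by western blot.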

Adipocyte [9] = assay: Inhibition of lipogenesis in mouse adipocytes isolated stromal vascular cells assessed as decrease in adiponectin mRNA expression measured after 24 hrs by RT-qPCR assay; format: functional, cell-based; in short: as §3
Adipocyte [10] = assay: Inhibition of lipogenesis in mouse adipocytes isolated stromal vascular cells assessed as decrease in LPL mRNA expression measured after 24 hrs by RT-qPCR assay; format: functional, cell-based; in short: as §3
Mus musculus [11] = assay: Inhibition of hepatic lipogenesis in C57BL/6 mouse supplemented with normal chow diet assessed as effect on CPT1alpha mRNA expression at 20 mg/kg/day, ip administered for 1 week measured by RT-qPCR assay; format: functional, organism-based; details: time 1.0 weeks
In short: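 Normal-chow male C57BL/6 mice, 8 weeks old, were injected ip at 20 mg·kg−1·day−1 daily for 7 days or given vehicle. Liver RNA was extracted with Trizol, and fatty-acid-oxidation gene transcripts were quantified by SYBR Green RT-qPCR. n = 5–9; mean ± SEM.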

Hepatocyte [12] = assay: Inhibition of lipogenesis in mouse primary hepatocytes assessed as decrease in FASN mRNA expression at 3 uM in presence of 100 nM insulin and 5 to 25 mM glucose measured after 18 hrs by RT-qPCR assay; format: functional, cell-based
In short: (§4)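 Primary hepatocytes isolated from C57BL/6 mice by two-step perfusion. Cells incubated 18 h with 3 μM inhibitor, with 0 or 100 nM insulin and 5 or 25 mM glucose. Transcripts quantified by SYBR Green RT-qPCR after Trizol RNA extraction; proteins by western blot of lysates. Mean ± SEM.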

Hepatocyte [13] = assay: Inhibition of lipogenesis in mouse primary hepatocytes assessed as decrease in ACC mRNA expression at 3 uM in presence of 100 nM insulin and 5 to 25 mM glucose measured after 18 hrs by RT-qPCR assay; format: functional, cell-based; in short: as §4
Hepatocyte [14] = assay: Inhibition of glucogenesis in mouse primary hepatocytes stimulated with 100 uM 8-Br-cAMP assessed as effect on pAMPK protein expression at 3 uM measured after 1 hr by western blot analysis; format: functional, cell-based
In short: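 Primary hepatocytes from C57BL/6 mice, isolated by two-step perfusion, were co-treated with 3 μM A-485 and 100 μM 8-Br-cAMP for 1 h. Phospho-CREB, phospho-AMPK and phospho-TORC2 were detected by western blot of cell lysates. Three independent experiments; mean ± SEM.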

Hepatocyte [15] = assay: Inhibition of glucogenesis in mouse primary hepatocytes stimulated with 100 uM 8-Br-cAMP assessed as effect on PGC1alpha protein expression at 3 uM measured after 12 hrs by western blot analysis; format: functional, cell-based
In short: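 Primary mouse hepatocytes incubated 12 h with 3 μM compound and 100 μM 8-Br-cAMP. Lysates western blotted for FOXO1, C/EBPα or PGC1α. Three independent experiments.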

[16] = molecular target: T1, CREB-binding protein/Histone acetyltransferase p300 (Homo sapiens) (UniProt Q09472+Q92793); assay: Inhibition of CBP/p300 in mouse primary hepatocytes stimulated with 100 uM 8-Br-cAMP assessed as decrease in FOXO1 abundance in cytoplasm at 3 uM; format: cell-based; details: Primary hepatocyte
T1 sequence (Q09472 whole entry, looked up): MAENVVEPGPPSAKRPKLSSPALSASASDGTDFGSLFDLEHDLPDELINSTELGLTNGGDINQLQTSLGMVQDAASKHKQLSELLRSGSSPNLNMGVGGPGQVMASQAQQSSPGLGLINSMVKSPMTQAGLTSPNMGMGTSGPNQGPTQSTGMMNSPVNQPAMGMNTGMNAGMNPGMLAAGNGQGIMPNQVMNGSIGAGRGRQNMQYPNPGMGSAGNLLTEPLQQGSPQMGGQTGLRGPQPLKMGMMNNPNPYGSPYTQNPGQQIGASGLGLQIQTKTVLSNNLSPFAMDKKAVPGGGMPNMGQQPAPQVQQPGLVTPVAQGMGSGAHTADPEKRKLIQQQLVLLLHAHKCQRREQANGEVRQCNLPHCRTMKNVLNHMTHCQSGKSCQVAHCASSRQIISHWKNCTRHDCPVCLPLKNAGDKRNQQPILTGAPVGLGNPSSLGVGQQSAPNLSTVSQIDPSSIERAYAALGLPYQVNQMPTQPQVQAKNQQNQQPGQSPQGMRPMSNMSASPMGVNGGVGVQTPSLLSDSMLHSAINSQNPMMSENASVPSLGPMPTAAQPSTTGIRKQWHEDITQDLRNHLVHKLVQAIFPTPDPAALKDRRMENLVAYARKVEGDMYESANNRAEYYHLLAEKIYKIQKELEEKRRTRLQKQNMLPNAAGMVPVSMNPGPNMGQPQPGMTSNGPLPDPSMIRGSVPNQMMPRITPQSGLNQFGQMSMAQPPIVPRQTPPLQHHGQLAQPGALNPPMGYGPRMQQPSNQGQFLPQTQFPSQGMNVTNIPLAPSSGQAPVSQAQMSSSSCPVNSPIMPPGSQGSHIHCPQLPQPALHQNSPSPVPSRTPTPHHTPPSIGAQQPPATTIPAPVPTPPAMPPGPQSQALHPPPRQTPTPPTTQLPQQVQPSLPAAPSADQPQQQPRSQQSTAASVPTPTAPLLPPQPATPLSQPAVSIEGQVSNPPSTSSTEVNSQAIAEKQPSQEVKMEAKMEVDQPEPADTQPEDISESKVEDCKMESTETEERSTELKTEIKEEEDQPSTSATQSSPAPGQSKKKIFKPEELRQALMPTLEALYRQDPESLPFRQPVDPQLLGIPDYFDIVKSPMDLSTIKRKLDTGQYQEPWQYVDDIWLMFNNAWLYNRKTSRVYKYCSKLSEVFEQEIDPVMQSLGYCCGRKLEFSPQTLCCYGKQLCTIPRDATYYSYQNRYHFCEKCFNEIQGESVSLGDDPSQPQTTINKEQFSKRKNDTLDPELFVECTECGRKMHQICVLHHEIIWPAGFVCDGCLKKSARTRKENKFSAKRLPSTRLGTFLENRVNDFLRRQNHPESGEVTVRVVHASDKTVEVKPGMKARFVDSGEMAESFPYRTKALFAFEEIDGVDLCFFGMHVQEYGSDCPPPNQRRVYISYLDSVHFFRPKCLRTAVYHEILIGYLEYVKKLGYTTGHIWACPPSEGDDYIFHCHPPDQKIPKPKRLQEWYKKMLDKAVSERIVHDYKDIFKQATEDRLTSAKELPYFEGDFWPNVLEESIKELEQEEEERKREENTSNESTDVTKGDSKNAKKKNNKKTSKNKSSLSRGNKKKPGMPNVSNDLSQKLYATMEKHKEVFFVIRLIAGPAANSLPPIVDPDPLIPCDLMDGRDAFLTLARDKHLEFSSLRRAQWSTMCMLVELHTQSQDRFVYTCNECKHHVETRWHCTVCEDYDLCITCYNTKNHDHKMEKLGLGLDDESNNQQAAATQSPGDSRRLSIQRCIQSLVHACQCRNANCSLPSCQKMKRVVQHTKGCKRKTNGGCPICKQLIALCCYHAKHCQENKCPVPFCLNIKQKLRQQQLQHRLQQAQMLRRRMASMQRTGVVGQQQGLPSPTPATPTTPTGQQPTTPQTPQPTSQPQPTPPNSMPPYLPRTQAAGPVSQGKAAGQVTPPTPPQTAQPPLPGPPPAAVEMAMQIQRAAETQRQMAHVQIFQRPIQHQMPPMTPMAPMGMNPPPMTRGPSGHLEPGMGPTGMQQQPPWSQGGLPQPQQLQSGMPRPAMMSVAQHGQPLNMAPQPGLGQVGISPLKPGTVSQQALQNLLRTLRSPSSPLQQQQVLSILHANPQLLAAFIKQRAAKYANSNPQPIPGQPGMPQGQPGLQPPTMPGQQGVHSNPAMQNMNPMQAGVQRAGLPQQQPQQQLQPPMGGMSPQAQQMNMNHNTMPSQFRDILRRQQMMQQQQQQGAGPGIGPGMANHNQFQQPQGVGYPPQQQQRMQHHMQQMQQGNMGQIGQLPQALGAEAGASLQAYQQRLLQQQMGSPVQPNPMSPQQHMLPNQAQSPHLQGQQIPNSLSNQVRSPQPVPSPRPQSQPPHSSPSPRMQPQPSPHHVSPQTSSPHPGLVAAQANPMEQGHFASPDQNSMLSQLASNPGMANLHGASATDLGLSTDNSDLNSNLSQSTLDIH
T1 sequence (Q92793 whole entry, looked up): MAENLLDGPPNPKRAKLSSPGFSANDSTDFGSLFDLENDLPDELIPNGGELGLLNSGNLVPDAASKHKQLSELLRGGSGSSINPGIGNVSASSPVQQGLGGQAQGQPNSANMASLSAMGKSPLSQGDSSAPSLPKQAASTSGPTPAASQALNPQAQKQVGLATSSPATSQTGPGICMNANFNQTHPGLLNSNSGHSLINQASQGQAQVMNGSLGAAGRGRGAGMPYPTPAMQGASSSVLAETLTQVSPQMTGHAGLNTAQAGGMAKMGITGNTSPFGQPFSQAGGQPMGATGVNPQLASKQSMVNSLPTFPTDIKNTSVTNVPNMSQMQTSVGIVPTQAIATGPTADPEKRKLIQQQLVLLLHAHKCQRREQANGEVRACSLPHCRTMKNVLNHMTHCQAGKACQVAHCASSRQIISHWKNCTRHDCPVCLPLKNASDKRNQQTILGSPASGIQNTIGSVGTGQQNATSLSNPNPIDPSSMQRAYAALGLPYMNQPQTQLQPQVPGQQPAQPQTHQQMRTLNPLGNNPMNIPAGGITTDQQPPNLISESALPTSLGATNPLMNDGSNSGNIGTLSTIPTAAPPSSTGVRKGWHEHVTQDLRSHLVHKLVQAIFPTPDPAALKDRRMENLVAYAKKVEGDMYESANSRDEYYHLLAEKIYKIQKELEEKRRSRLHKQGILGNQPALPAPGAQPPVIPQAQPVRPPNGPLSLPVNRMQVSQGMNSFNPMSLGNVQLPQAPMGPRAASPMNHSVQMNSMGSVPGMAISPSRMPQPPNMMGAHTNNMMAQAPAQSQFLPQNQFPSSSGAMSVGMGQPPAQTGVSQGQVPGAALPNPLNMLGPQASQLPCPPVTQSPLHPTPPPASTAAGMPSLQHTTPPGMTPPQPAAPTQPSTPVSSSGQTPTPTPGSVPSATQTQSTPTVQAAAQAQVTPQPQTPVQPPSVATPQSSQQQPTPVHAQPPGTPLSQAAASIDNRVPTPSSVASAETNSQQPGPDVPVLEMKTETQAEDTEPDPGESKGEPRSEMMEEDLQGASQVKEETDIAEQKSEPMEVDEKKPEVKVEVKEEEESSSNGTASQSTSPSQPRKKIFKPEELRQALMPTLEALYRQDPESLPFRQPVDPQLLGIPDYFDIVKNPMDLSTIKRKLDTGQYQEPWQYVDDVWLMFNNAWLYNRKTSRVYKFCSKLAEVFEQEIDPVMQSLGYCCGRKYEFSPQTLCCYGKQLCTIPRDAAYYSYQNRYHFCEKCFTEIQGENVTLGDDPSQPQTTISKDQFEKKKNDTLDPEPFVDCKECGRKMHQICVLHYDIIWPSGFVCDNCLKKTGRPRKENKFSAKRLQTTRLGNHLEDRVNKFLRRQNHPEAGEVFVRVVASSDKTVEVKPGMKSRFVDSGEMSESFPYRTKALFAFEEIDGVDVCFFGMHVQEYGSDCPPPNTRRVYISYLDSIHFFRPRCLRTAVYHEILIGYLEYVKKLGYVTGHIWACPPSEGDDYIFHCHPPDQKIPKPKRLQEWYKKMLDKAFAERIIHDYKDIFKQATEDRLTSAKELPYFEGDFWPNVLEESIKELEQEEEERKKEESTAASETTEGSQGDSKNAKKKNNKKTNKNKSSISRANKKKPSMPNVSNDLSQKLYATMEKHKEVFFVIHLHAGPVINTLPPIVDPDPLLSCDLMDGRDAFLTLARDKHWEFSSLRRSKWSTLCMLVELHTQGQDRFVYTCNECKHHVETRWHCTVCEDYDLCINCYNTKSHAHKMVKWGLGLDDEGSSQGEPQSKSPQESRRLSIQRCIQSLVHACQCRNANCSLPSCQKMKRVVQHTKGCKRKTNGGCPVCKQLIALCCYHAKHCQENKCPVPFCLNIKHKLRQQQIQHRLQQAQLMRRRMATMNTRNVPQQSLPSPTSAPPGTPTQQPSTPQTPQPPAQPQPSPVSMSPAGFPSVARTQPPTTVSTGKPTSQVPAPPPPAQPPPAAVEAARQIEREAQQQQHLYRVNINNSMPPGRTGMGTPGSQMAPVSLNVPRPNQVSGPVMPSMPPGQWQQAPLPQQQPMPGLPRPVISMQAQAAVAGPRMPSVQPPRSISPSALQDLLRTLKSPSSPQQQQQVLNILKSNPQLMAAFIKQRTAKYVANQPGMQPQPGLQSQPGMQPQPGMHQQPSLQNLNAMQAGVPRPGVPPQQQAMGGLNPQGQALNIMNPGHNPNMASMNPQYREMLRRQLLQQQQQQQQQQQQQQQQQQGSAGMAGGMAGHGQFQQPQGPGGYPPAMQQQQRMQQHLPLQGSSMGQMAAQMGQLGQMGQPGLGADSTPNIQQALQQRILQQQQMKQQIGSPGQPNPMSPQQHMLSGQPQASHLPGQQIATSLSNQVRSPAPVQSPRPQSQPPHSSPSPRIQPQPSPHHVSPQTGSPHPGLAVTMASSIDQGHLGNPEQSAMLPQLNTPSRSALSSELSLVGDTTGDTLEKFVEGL
In short: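 Primary mouse hepatocytes treated with 3 μM compound and 100 μM 8-Br-cAMP. Nuclear and cytoplasmic fractions separated with a commercial kit; FOXO1 detected by western blot.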

[17] = molecular target: T1, CREB-binding protein/Histone acetyltransferase p300 (Homo sapiens); assay: Inhibition of CBP/p300 in human HEK293T cells expressing HA-FOXO1 stimulated with 100 uM 8-Br-cAMP assessed as decrease in FOXO1 abundance in nucleus at 3 uM measured after 24 hrs by immunofluorescence analysis; format: cell-based; details: time 3.0 hrs, in the assay text read “3 hrs” for “24 hrs”
In short: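 HEK293T cells transfected with HA-FOXO1 plasmid for 24 h, then treated 3 h with 3 μM compound and 100 μM 8-Br-cAMP. Staining steps: fixed in 10% formalin, permeabilized 0.1% Triton X100, blocked 5% BSA, anti-HA (1:200) overnight at 4 °C, FITC secondary, DAPI. Localization imaged by fluorescence microscopy.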

CNC(=O)Nc1ccc2c(c1)CCS21OC(=O)N(CC(=O)N(Cc2ccc(F)cc2)[C@@H](C)C(F)(F)F)C1=O (some centres not stated)
inactive: Activity (Mus musculus [1]) | inhibition (Mus musculus [11]) | inhibition (Hepatocyte [14]) | inhibition (Hepatocyte [15])
active: inhibition (Mus musculus [2]) | inhibition (Mus musculus [3]) | inhibition (Mus musculus [4]) | inhibition (Mus musculus [5]) | inhibition (Mus musculus [6]) | inhibition (Mus musculus [7]) | inhibition (Adipocyte [8]) | inhibition (Adipocyte [9]) | inhibition (Adipocyte [10]) | inhibition (Hepatocyte [12]) | inhibition (Hepatocyte [13]) | inhibition [16] | inhibition [17]
